The source made the active and inactive calls. The rule behind the calls is not given here.
How the values were obtained:
[1] = Inhibition of C-terminal TAMRA-labeled REV3L (1875 to 1895 residues) binding to 5'-MBP-His8/3'-FLAG-tagged REV7 R124A mutant (unknown origin) expressed in Escherichia coli BL21(DE3) after 4 hrs by fluorescence polarization assay; set-up: species or system Homo sapiens
In short: (§1)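 Compounds serially diluted from 10 mM DMSO stock. 4 h incubation, triplicate. Read at ex 555/em 632 nm, reported in mP. Controls: DMSO, and unlabeled REV3L peptides. Compound autofluorescence checked.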

[2] = tested on: HeLa; assay: Potentiation of cisplatin-induced anticlonogenic activity in human HeLa cells at 75 uM after 24 hrs by crystal violet staining based assay; format: functional, cell-based
In short: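 HeLa cells at 450/well in 6-well plates, attached overnight. Cisplatin added at indicated concentrations; 24 h later, compound at 75 µM final or DMSO added for another 24 h. Medium then replaced and culture continued 6 days. Fixed in 3.7% formaldehyde, stained with 0.5% crystal violet, colonies over ~40 cells counted. Triplicate. Survival normalized to cisplatin-vehicle (0.9% NaCl) wells.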

[3] = tested on: COS-7; assay: Inhibition of REV7/REV3L protein interaction in African green monkey COS7 cells expressing ICL assessed as inhibition of ICL repair activity at 75 uM after 13 hrs by luciferase reporter gene assay; format: cell-based; conditions: Chlorocebus aethiops
In short: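 COS7 cells at 80,000/well. Medium replaced after 5 h, then transfected with pGL-ICL (10 ng) or pGL4.50 (2.5 ng) plus pRL-TK, FuGENE 6. Cells trypsinized 5 h later and replated in quadruplicate with compound or DMSO. Dual firefly/Renilla luciferase read after 13 h. ICL plasmid signal normalized to non-ICL plasmid. Two-tailed unpaired t-test.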

[4] = tested on: HeLa; assay: Cytotoxicity in human HeLa cells assessed as decrease in cell viability at 75 uM after 3 days by alamar blue assay; format: functional, cell-based
In short: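 HeLa cells at 1000/well, attached overnight, then given compound or DMSO in fresh medium, triplicate, for 3 days. alamarBlue added for 3 h, fluorescence read at ex 510/em 590 nm. Viability normalized to DMSO-treated cells.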

[5] = tested on: Mitotic spindle assembly checkpoint protein MAD2B (Homo sapiens), Q9UI95 [R124A]; assay: Binding affinity to 5'-MBP-His8/3'-FLAG-tagged REV7 R124A mutant (unknown origin) expressed in Escherichia coli BL21(DE3) at 200 uM by 1H waterLOGSY NMR method
Mitotic spindle assembly checkpoint protein MAD2B (Homo sapiens), Q9UI95 [R124A], sequence (Q9UI95 whole entry R124A, the tested form may be a part): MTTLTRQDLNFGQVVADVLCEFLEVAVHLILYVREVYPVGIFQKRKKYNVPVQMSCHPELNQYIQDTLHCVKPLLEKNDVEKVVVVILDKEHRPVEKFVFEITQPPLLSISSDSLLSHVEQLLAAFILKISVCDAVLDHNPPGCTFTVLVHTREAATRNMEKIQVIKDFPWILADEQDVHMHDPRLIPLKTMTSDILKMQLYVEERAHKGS

[6] = species on record: Homo sapiens; assay: Binding affinity to biotin-Avi-tagged REV3L (1846 to 1898 residues)/His-tagged REV7 R124A mutant complex (unknown origin) expressed in Escherichia coli BL21(DE3) at 5 uM incubated for 20 hrs by pulldown assay
In short: (§2)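 Complex at 1 µM (biotin-AviTag-REV3L(1846–1898) co-expressed with His-REV7(R124A), Ni-purified) with 0.5% DMSO, compound (50 µM) or REV3L(1875–1895) peptide (5 µM) in 50 mM HEPES pH 7.4, 150 mM NaCl, 0.1% Tween 20. Shaken at 1500 rpm, 4 °C, 20 h. Streptavidin agarose then added for 4 h. Beads washed, heat-eluted, run on SDS gel, stained. Duplicates.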

[7] = species on record: Homo sapiens; assay: Binding affinity to biotin-Avi-tagged REV3L (1846 to 1898 residues)/His-tagged REV7 R124A mutant complex (unknown origin) expressed in Escherichia coli BL21(DE3) at 50 uM incubated for 20 hrs by pulldown assay; in short: as §2
[8] = species on record: Homo sapiens; assay: Destabilization of biotin-Avi-tagged REV3L (1846 to 1898 residues)/His-tagged REV7 R124A mutant complex (unknown origin) expressed in Escherichia coli BL21(DE3) incubated for 4 hrs by SYPRO orange dye based RT-PCR analysis
In short: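 His-REV7(R124A)/REV3L complex at 5 µM in 25 mM HEPES, 100 mM NaCl, pH 7.3 with SYPRO orange 1:2000. Compound at 500 µM final (10 mM DMSO stock) or DMSO, duplicate, 4 h at room temperature. Ramp 25 to 95 °C at 1 °C/min, ex 492/em 610 nm. Tm taken as inflection point of Boltzmann sigmoid fit.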

[9] = species on record: Homo sapiens; assay: Inhibition of C-terminal biotin-tagged REV3L (1875 to 1895 residues) binding to REV3L (1846 to 1898 residues)/His-tagged REV7 R124A mutant complex (unknown origin) expressed in Escherichia coli BL21(DE3) […] by alphascreen assay
[10] = species on record: Homo sapiens; assay: Inhibition of C-terminal TAMRA-labeled REV3L (1875 to 1895 residues) binding to 5'-MBP-His8/3'-FLAG-tagged REV7 R124A mutant (unknown origin) expressed in Escherichia coli BL21(DE3) at 3 to 300 uM after 4 hrs by fluorescence polarization assay; in short: as §1

With CC(=O)N1CCC(Cn2cnc3scc(-c4ccc(C)o4)c3c2=O)CC1 the IC50 [1] was 78 µM, the Activity [2] was “Active” and the inhibition [3] was “Active”. For the same compound, the Activity [4] was “Active” and the Activity [5] was “Active”.
For CC[C@H](C)[C@H](NC(=O)[C@H](CCC(=O)O)NC(=O)[C@H](CCC(=O)O)NC(=O)[C@H](CCCNC(=N)N)NC(=O)[C@H](CO)NC(=O)[C@@H]1CCCN1C(=O)[C@@H]1CCCN1C(=O)[C@H](CO)NC(=O)[C@H](CCSC)NC(=O)[C@H](CC(C)C)NC(=O)[C@@H]1CCCN1C(=O)[C@H](CCCCN)NC(=O)[C@H](CC(C)C)NC(=O)[C@@H](NC(=O)[C@H](CC(N)=O)NC(=O)[C@H](C)N)[C@@H](C)CC)C(=O)N[C@@H](CCSC)C(=O)N[C@@H](C)C(=O)N[C@H](C(=O)N[C@@H](CC(C)C)C(=O)N[C@@H](CC(C)C)C(=O)O)[C@@H](C)O, the Activity [6] was “Active”.
With CC(=O)N1CCC(Cn2cnc3scc(-c4ccco4)c3c2=O)CC1 the Activity [7] was “Active”, the Activity [8] was “Active” and the inhibition [9] was “Active”.
With CC(=O)N1CCC(Cn2cnc3scc(-c4ccc(C(=O)N5CCOCC5)o4)c3c2=O)CC1 the inhibition [10] was “Active”.
